# In the library only some 1.9% were active in any assay of this set; here they are far more common.
# RanGTP-Impb inh: disruptors of Ran-importin-beta complex formation – biochemical, FRET, CFP-Ran, YFP-importin-beta, homogeneous, primary screen. cell-free CFP-Ran/YFP-importin-beta FRET ratio. inhibition, % (no concentration beside the values). 300,000 compounds, 1.1% hits. AID 2216;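 active = more than half of the replicate wells show a fall in the fluorescence ratio signal beyond about 16%, limit read from the data, passing the limit was not always enough; inconclusive = exactly half of the replicate wells pass the set limit; inactive = fewer than half of replicates pass the limit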;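 also: 0% = DMSO wells and 100% = Ran loaded with GDP instead of GTP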
# Runt-CBFb FRET: Runt domain-CBFb interaction inhibition; AID 1496; Q01196+Q13951; Cerulean-Runt/Venus-CBFb FRET ratio 530/480, 1 h; inhibition, % at 20 µM; 220,000 compounds, 0.46% hits;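 active = inhibition over about 50% at 20 µM in the single-dose screen, limit read from the data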;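 also: 0% = DMSO wells and 100% = excess unlabeled CBFb competitor control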
#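 Doses: 20 µM compound in 1% DMSO | Material: Cerulean-labeled Runt domain protein | Amount: Each fluorescent fusion protein 100 nM | Schedule: Two 1 h room-temperature incubations shielded from light | Measured by: FRET fluorescence | Evaluation: Loss of energy transfer signal | Controls: Unlabeled CBFb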
# Hck Nef HTS: blocks Nef-activated human Hck kinase | P08631 | Recombinant Hck-YEEI plus Nef, Z-Lyte FRET kinase assay | inhibition, % at 20 µM | 220,000 compounds, 0.68% hits;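 active = Hck-Nef kinase inhibition above about 50%, limit read from the data; inactive = inhibition below that limit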;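 also: 0% = DMSO with Hck plus Nef and 100% = Hck alone without Nef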
# Target sequence (P08631 whole entry, looked up): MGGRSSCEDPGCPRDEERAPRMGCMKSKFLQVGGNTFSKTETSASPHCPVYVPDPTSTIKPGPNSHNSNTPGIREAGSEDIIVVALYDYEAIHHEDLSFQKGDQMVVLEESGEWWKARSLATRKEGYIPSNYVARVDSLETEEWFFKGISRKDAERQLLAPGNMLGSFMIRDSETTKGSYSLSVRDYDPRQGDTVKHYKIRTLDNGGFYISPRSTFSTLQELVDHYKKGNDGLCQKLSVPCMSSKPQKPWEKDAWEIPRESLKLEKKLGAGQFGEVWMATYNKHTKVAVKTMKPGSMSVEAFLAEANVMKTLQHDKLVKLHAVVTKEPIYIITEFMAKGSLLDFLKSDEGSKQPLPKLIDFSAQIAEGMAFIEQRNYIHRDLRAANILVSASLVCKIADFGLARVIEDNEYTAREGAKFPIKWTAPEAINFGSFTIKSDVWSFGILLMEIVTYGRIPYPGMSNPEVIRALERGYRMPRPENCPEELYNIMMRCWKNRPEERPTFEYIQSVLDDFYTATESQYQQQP
# Runt-SMMHC FRET: inhibitors of human RUNX1 Runt domain binding to CBFb-SMMHC; 220,000 compounds, 0.74% hits; AID 1434; inhibition, % at 20 µM; Q01196+Q13951; Cerulean-Runt/Venus-CBFb-SMMHC FRET ratio 530/480, 1 h;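 active = mean inhibition across duplicate retests at 20 µM reaching about 50%, limit read from the data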;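 also: 0% = DMSO wells and 100% = wells with excess untagged CBFb-SMMHC; inhibitors lower the FRET ratio by blocking Runt binding to CBFb-SMMHC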
# Starred values were filed as active, the others as inactive; ? = inconclusive; · = no result shown.
SMILES,RanGTP-Impb inh,Runt-CBFb FRET,Hck Nef HTS,Runt-SMMHC FRET
CC(=O)Nc1ccc(S(=O)(=O)C(C#N)c2nc3ccccc3nc2NCCO)cc1 (stereo unspecified),3,10,148*,6
CC(C)=CCOc1ccc2ccc(=O)oc2c1,5,2,16,0
CN1CCN(Cc2c(O)ccc3cc(-c4ccccn4)c(=O)oc23)CC1,144*,19,16,91*
O=C(N/N=C/C1CC2C=CC1C2)c1ccccc1O (stereo unspecified),3,1,13,1
COc1ccc(NS(=O)(=O)c2cccc(C(=O)NCCCn3ccnc3)c2)cc1,-4,·,·,·
O=C(NCC(c1ccco1)N1CCc2ccccc2C1)c1ccc(F)cc1 (stereo unspecified),-3,·,·,·
CCSc1ccc(-c2nn(-c3ccccc3)cc2/C=C(/C#N)C(=O)NC)cc1,·,8,11,60*
COC(=O)C1=C2c3[nH]c4ccccc4c3CCN2C(=O)CC1,3,·,·,·
Cc1cccn2c(=O)c(/C=C(\C#N)C(=O)NCc3ccco3)c(N3CCOCC3)nc12,3,78*,20,10
CCOC(=O)/C(C#N)=C1/C=C(C)NC(c2ccccc2O)=N1,3,25,1,61*
NS(=O)(=O)c1cnccc1Oc1cccc(Cl)c1,-1,·,·,·
CCOC(=O)c1ccccc1NC(=O)CSc1nc2[nH]ncc2c(=O)[nH]1,4,·,·,·
Nc1c(C(=O)NCCN2CCOCC2)c2nc3ccccc3nc2n1-c1ccc2c(c1)OCO2,12,7,29,0
CC(Oc1ccc(Cl)cc1Cl)C(=O)NCCCn1ccnc1 (stereo unspecified),-1,27,9,81*
Cc1nn(-c2ccccc2)c2c1C(c1ccc(F)cc1F)C(C#N)=C(N)O2 (stereo unspecified),-3,-2,0,0
Cc1cc(C)c2nc(N3CCN(C)CC3)c(C#N)cc2c1,6,7,8,34
CN1CC=C2C(C#N)=C(N)C(C#N)(C#N)[C@H](c3cccs3)[C@H]2C1,55*,37,15,75*
CC(=O)N=c1c(C#N)cc2c(=O)n3cccc(C)c3nc2n1CCCOC(C)C,111*,115*,33,82*
CCCCC(c1nnnn1C(C)C)N1CCN(C(=O)c2ccco2)CC1 (stereo unspecified),4,·,·,·
O=C(CSc1ccc(Br)cc1)Nc1ccc(N2CCOCC2)cc1,-1,·,·,·
COc1ccc(NC(=O)CN2CCN(CC(=O)Nc3ccc(F)cc3F)CC2)cc1,7,·,·,·
CC(C)(C)C(=O)Nc1nnc(COc2ccc(Cl)cc2)s1,0,0,12,0
CN1CCc2c(sc(N)c2C(=O)c2ccc(Cl)cc2)C1,11,·,·,·
Cc1ccc(C)c(NC(=O)c2nnn(Cc3ccccc3)c2N)c1,168*,0,0,-32
CCc1ccc(C(=O)COC(=O)c2ccc(Cl)nc2)cc1,2,-3,20,-1
SMILES,RanGTP-Impb inh,Runt-CBFb FRET,Hck Nef HTS,Runt-SMMHC FRET
COc1ccc(Br)cc1C1NC(=O)c2c(sc3c2CCN(C)C3)N1 (stereo unspecified),·,113*,·,65*
Nc1c(C(=O)OCC2CCCO2)c2nc3ccccc3nc2n1C1CCCC1 (stereo unspecified),13,33,21,85*
O=C(NC(=S)N1CCCCC1c1cccnc1)c1ccc(Br)cc1 (stereo unspecified),33*,·,·,·
CC1(C)CC(=O)C2=C(C1)N(CCN1CCOCC1)C1=C(C(=O)CC(C)(C)C1)C2c1cccc(F)c1,130*,63*,39,78*
N#C/C(=C\c1ccc(F)cc1)C(=O)Nc1ccccn1,39*,·,·,·
Cc1ccc(NC(=S)NCc2ccc3[nH]c4c(c3c2)CCCC4)cc1,4,-12,-3,-17
Cn1c(CCNC(=O)c2ccco2)nc2cc(NC(=O)c3ccccc3Cl)ccc21,-3,·,·,·
Cc1cc(C)c2nc(N3CCCN(C(=O)c4cnccn4)CC3)c(C#N)cc2c1,39*,11,15,31
O=C(O)c1cc(NC(=O)c2cccc(F)c2)cc(NC(=O)c2cccc(F)c2)c1,-3,·,·,·
CC1(C)CC(=O)C2=C(C1)N(CCN1CCOCC1)C1=C(C(=O)CC(C)(C)C1)C2c1ccc(Cl)cc1,127*,77*,50,88*
Cc1cc(C)c2c(N)c(-c3nc4ccccc4[nH]3)sc2n1,21*,4,2,11
CN(C)/C=N/C1=C(C#N)C(c2ccc(Br)cc2)c2ccc3ccccc3c2O1 (stereo unspecified),21*,·,·,·
Cn1c(CNC(=O)CCNC(=O)c2ccc(F)c(F)c2)cc(=O)n(C)c1=O,3,·,·,·
Nc1c(C(=O)NCc2ccc3c(c2)OCO3)c2nc3ccccc3nc2n1CCCN1CCOCC1,61*,22,42,81*
O=C(CN(CCc1ccccc1)S(=O)(=O)c1ccc(Cl)cc1)N/N=C/c1ccccc1C(=O)O,20*,-5,15,-7
COC(=O)C1=C(C)NC2=C(C(=O)CC(C)(C)C2)C1c1ccccn1 (stereo unspecified),8,70*,40,123*
Cc1cc(C)cc(N=Cc2c(O)c3ccccc3oc2=O)c1,-5,3,18,87*
CCN1CCc2c(sc(NC(=O)c3ccc(S(=O)(=O)N4CCCC4)cc3)c2C(=O)NC)C1,46*,·,·,·
O=[N+]([O-])c1cccc(NC(=S)N2CCOCC2)c1,68*,2,-17,-1
Cc1cc(N2CCOCC2)n2nc(C)c(-c3ccccc3)c2n1,·,86*,1,136
CCC(CO)Nc1ccc(-c2n[nH]c(=O)c3ccccc23)cc1[N+](=O)[O-] (stereo unspecified),-1,·,·,·
C[C@@H](NC(=O)[C@@H]1Cc2ccccc2CN1)C(=O)Nc1ccc2c(c1)OCCO2,3,·,·,·
Cc1ccc(C(=O)O)cc1-c1ccc(/C=C2/NC(=O)N(c3ccccc3)C2=O)o1,20*,12,13,39
CC(NC(=O)c1cccc(F)c1)C1CC2CCC1C2 (stereo unspecified),-4,·,·,·
CCOc1ccc(NC(=O)N(Cc2ccc(C)cc2)Cc2ccccn2)cc1,-1,·,·,·
Nc1cccc2c1C(=O)N(C(=O)c1ccc(Cl)c(S(=O)(=O)N3CCCCCC3)c1)C2=O,20*,-12,-17,62*
COC(=O)c1cc2c(=O)n3cccc(C)c3nc2n(Cc2cccnc2)c1=N,·,56*,·,57*
O=C(N/N=C/c1c(O)n(-c2ccc(Cl)cn2)c(=O)c2ccccc12)c1ccncc1,-6,-22,-5,86*
Cc1c(O)ccc2c(CN3CCN(C/C=C/c4ccccc4)CC3)cc(=O)oc12,52*,44,40,81*
COc1ccc(OCC(=O)Nc2c(C)ccc3nsnc23)cc1,1,·,·,·

# Assay outcomes as filed in PubChem BioAssay.
